Bioassay records from PubChem.
Compounds with a hit are over-represented: about 2.8% of the library has one in this group of screens.
NPY-Y1 PAM-ag: human NPY-Y1 potentiation or agonism, primary screen. AID 1304. activation, % at 3.6 µM. actives 0.37% (n = 220,000). NPY-Y1 expressing cells, potentiator/agonist activation. P25929; in the data active = activation above about 33%, passing the limit was not always enough;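 note: cells stimulated with NPY at EC10 then isoproterenol at EC100; 0% = low agonist plus stimulus and 100% = saturating agonist plus stimulus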
Target sequence (P25929 whole entry, looked up): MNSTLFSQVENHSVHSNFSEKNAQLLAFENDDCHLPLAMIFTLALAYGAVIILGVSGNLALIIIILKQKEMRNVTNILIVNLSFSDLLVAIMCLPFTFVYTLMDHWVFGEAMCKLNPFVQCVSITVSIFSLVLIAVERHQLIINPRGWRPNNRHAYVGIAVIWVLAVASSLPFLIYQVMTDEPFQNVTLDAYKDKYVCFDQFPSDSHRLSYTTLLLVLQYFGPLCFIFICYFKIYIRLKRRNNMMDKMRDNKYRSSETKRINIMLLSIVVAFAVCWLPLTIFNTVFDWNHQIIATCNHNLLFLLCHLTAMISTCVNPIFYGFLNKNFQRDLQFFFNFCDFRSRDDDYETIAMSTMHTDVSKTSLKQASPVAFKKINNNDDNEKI
NPY-Y2 antag: blocks the human neuropeptide Y Y2 receptor | inhibition, % at 2.7 µM | NPY-Y2 expressing cells, antagonist mode | P49146 | AID 793 | actives 0.99% (n = 140,000); in the data active = inhibition above about 17%;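 note: 0% = vehicle with agonist challenge and 100% = reference antagonist with challenge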
EP2 mod: modulates human prostaglandin E2 receptor EP2 signaling; EP2-expressing cells, cAMP HTRF FRET, PGE2 co-stimulation; induction, % at 25 µM; actives 0.83% (n = 260,000);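 active = compounds whose cAMP rise, as percent of the full-agonist control response, exceeds 60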;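 note: rat C6 glioma line stably carrying human EP2 under a CMV promoter; the protocol text gives 20 µM as final concentration; 100% = response of wells given 1 µM PGE2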
NPY2 pot ag: human NPY-Y2 potentiation or agonism, primary screen; cells expressing NPY-Y2, potentiator/agonist read-out; activation, % at 3.6 µM; P49146; actives 0.45% (n = 220,000); in the data active = activation above about 27%;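 note: cells stimulated with NPY near EC25 plus isoproterenol at EC100; 0% = vehicle plus submaximal agonist and 100% = vehicle plus saturating agonist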
PGE2 EP2 inh: EP2 receptor (human) inhibition | AID 1422 | actives 0.52% (n = 260,000) | inhibition, % at 25 µM | P43116 | C6 glioma cells expressing human EP2, cAMP TR-FRET; cells stimulated with saturating PGE2;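 active = percent inhibition above 40 after rounding to a whole number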;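 note: rat C6 glioma host cells with rolipram phosphodiesterase inhibitor present; the protocol text gives 20 µM as final concentration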
NPY-Y1 antag: blocks the human neuropeptide Y Y1 receptor; P25929; HEK293-CNG Y1 cells, membrane potential fluorescence; NPY at EC95, then isoproterenol; inhibition, % at 3.6 µM; actives 1% (n = 200,000);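 active = inhibition above the campaign mean inhibition of all tested compounds plus 3 SD, cut at about 20% in these data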;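 note: 0% = DMSO wells given NPY plus isoproterenol and 100% = isoproterenol alone without NPY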
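Material: HEK293 Y1/CNG channel cell line; also added: NPY (25 nM), isoproterenol (1 µM), Ro 20-1724 (25 µM); doses: one concentration, 3.6 µM, in 0.4% DMSO; schedule: compound incubation 1 h at room temperature, readout 45 min post-stimulation; technique: membrane potential fluorescence; measure: fluorescence ratio normalized to % inhibition between controls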
EP2 confirm: human EP2 receptor cAMP induction, negative in counter-screens; actives 47% (n = 1,300); calls only at 20 µM (by protocol); C6 glioma EP2 cells, cAMP HTRF induction; plus low (about EC15) PGE2 agonist; shares compounds with EP2 mod;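 active = cAMP induction above 50% in the main assay while under 30% in all four parallel counter assays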;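 note: rat C6 glioma cells stably expressing human EP2 receptor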
An asterisk follows results filed as active; i = inactive; · = no result shown; + = active, no number; ! = a repeat was not active.

SMILES | NPY-Y1 PAM-ag | NPY-Y2 antag | EP2 mod | NPY2 pot ag | PGE2 EP2 inh | NPY-Y1 antag | EP2 confirm
COc1ccc(C)cc1-n1c(=O)c2ccccc2c2ccccc2c1=O | -12 | · | 74* | 1 | 5 | 3 | i
Oc1ccc(-c2nc3ccccc3s2)cc1 | 11 | · | -43 | 10 | 8 | · | ·
CC1CN(c2nc3c(c(=O)[nH]2)CCN(Cc2ccc(-c4ccccc4)cc2)C3)CC(C)O1 (centres undefined) | · | · | -2 | · | 3 | · | ·
Cc1cc(C(F)F)n2nc(C(=O)Nc3ccc(Cl)cc3F)nc2n1 | · | · | 9 | · | 25 | · | ·
CCNc1nc(NCC)nc(SCCOc2ccc(C)cc2)n1 | -18 | 4 | 82* | 10 | 6 | 8 | +
Cc1cc(N)c2cc(NC(=O)Nc3ccc4nc(C)cc(N)c4c3)ccc2n1 | · | · | 61* | · | 49* | · | i
CC(C)C(NC(=O)OC(C)(C)C)C(=O)NC(CCC(=O)OCc1ccccc1)C(N)=O (centres undefined) | 17 | · | -21 | 6 | 3 | -7 | ·
Cc1cc2c(cc3c(=O)n(CC(=O)NC(C)(C)C)nc(C)n32)s1 | · | · | -7 | · | · | · | ·
C[C@@H]1CC[C@H]2C(C)(C)C3CC12CC[C@@]3(C)O (some centres undefined) | · | · | 65* | · | 11 | · | +
COc1ccc(C(=O)N2c3ccccc3C=CC2C#N)cc1 (centres undefined) | -5 | 3 | 14 | -6 | 5 | 5 | ·
Cc1nc2ccc(C(=O)NC3CCCOC3)cc2s1 (centres undefined) | · | · | -22 | · | 2 | · | ·
COc1cc2cc(Br)cc(Br)c2nc1C | -20 | 3 | 78* | -7 | 14 | 8 | i
CCn1c2cc(C)sc2c2cnn(CC(=O)N3CCC(C(N)=O)CC3)c(=O)c21 | · | · | -8 | · | · | · | ·
CCOc1ccccc1NC(=O)C(NCCN(C)C)c1ccccc1 (centres undefined) | -16 | · | 15 | -2 | 5 | 11 | ·
Cc1cc(C(=O)CSc2nnc(-c3ccc(Cl)cc3)n2C)c(C)n1CC1CCCO1 (centres undefined) | 2 | 4 | 12 | 5 | 6 | 11 | ·
O=C(N/N=C/c1cccc(F)c1)NC1CCCCC1 | -4 | 1 | 85* | 2 | 5 | 3 | +
Cc1cc2ccccc2nc1SCC(=O)NC1CCCCC1 | -27 | · | 70* | -16 | 8 | 15 | i
CCOC(=O)c1c(-c2cccs2)csc1NC(=O)c1ccncc1 | 5 | 2 | 58 | 6 | 7 | -5 | ·
CCN(c1cccc(C)c1)S(=O)(=O)c1ccc2c3c(cccc13)C(=O)N2 | -3 | -1 | 79* | -2 | 15 | -6 | +
COC(=O)c1cc2sccc2n1CC(=O)N1CCCc2ccccc21 | -2 | 5 | 30 | 0 | 5 | -1 | ·
CSc1nnc2c3ccccc3c3ccccc3c2n1 | 0 | -1 | 76* | -9 | · | 5 | +
Clc1ccc(CSCc2ccc(Cl)cc2Cl)c(Cl)c1 | · | · | -5 | · | 10 | · | ·
c1ccc(Cn2c(-c3ccccc3)nc3nc4ccccc4nc32)cc1 | -30 | 17 | 67* | -11 | 11 | 6 | +
COc1ccc(OC)c(C2C(C#N)=C(N)Oc3cc(N)ccc32)c1 (centres undefined) | -3 | 3 | 14 | -3 | 5 | 2 | ·
CC1=C(/C=C/C(C)=C/C=C/C(C)=C/C(=O)O)C(C)(C)CCC1 | 0 | -1 | 62*! | 10 | 14 | -3 | +
SMILES | NPY-Y1 PAM-ag | NPY-Y2 antag | EP2 mod | NPY2 pot ag | PGE2 EP2 inh | NPY-Y1 antag | EP2 confirm
CCOC(=O)c1c(NC(=O)c2cccs2)sc2c1CCN(C(=O)OCC)C2 | -39 | 2 | 52 | -7 | 13 | 14 | +
Cc1ccc(-c2csc3ncnc(N4CCc5ccccc5C4)c23)cc1 | 6 | 12 | 70* | 7 | 4 | 9 | i
COC(=O)C1C(c2ccccc2)C(C(=O)OCc2ccco2)C1c1ccccc1 (centres undefined) | -70 | 37* | 68* | -16 | 8 | 37* | i
COc1ccc(CNCC(O)(c2ccc(Cl)cc2)c2ccc(Cl)cc2)cc1 | -17 | 6 | -3 | -10 | 10 | 12 | ·
Nc1ncnc2c1nc(-c1ccccc1)n2[C@H]1O[C@@H](CO)[C@H](O)[C@H]1O | · | · | 17 | · | 16 | · | ·
O=C(c1ccc(=O)[nH]c1)N(Cc1cccs1)C1(C(=O)NC2CCCC2)CCCCC1 | 6 | 0 | 22 | 8 | 6 | 5 | ·
COC(=O)c1c(NC(=O)C2CC2)sc2c1CCCC2 | 3 | 3 | 59 | 17 | 4 | 5 | i
CCS(=O)(=O)N1CCN(c2ncnc3c(-c4ccc(Cl)cc4)nsc23)CC1 | · | · | -38 | · | 6 | · | ·
O=c1c2oc3ccccc3c2[nH]c(=S)n1-c1ccccc1 | -35 | 4 | 71* | -2 | 13 | 4 | i
Cc1cccc(Cn2c(=O)n(Cc3ccco3)c(=O)c3ccccc32)c1 | -37 | 4 | 76* | -21 | 13 | 11 | i
CC1=C(C(=O)OCc2ccccc2)C(c2ccc(Cl)cc2Cl)NC(=O)N1CCCCCC(=O)O (centres undefined) | 3 | 2 | 66* | 2 | 7 | -6 | i
CC1CCC(C(C)C)C(OC(=O)COC(=O)c2ccc(=O)[nH]c2)C1 (centres undefined) | -6 | -2 | 66* | 5 | 15 | 7 | i
Cc1ccc(Cn2ccc(=O)c(OCc3c(Cl)cccc3Cl)c2C)cc1 | -48 | 13 | 67* | -8 | 8 | 13 | +
CC(C)(C)C1CCc2onc(C(=O)Nc3cccnc3)c2C1 (centres undefined) | 9 | 1 | 52 | -2 | 3 | -5 | i
Nc1ccc(SC(F)(F)F)cc1C(=O)c1ccccc1 | -6 | 2 | 69* | -1 | · | 10 | i
CN(CC(=O)Nc1ccccc1Oc1ccccc1)Cc1ccccc1F | -24 | 6 | 67* | -8 | 4 | 2 | +
COc1cccc(NC(=O)CSc2nc3c(c(=O)n(C)c(=O)n3C)n2C(C)C)c1 | · | · | -25 | · | 14 | · | ·
CCn1c(SCC(=O)Nc2ccc(C)cc2)nnc1-c1ccoc1C | · | · | -7 | · | 4 | · | ·
CCOc1ccccc1NC(=O)CSc1nnc(-c2ccccc2)n1CC | · | · | -13 | · | 8 | · | ·
CCOCC(=O)Nc1cc(C(F)(F)F)ccc1Oc1cccc(Br)c1 | -5 | 9 | 65* | 0 | 11 | 8 | +
O=C(Nc1cccc(Cl)c1N1CCCC1)c1ccc(Br)o1 | -79 | 33* | 69* | -32 | 6 | 33* | +
COc1ccc(-c2c3c([nH]c(=S)c2C#N)CCC3)cc1 | 5 | 1 | 77* | 3 | 18 | -2 | i
O=C(c1ccc2c(c1)OCCO2)N1CCc2c(nc(N3CCCC3)[nH]c2=O)C1 | · | · | -16 | · | · | · | ·
CCOC(=O)c1sc2nc3c(SCC(=O)O)cc(C(=O)c4cc(F)ccc4O)cn3c(=O)c2c1C | -2 | 6 | 77* | -10 | 6 | -4 | +
